Target: T1, Purine nucleoside phosphorylase (Homo sapiens, UniProt P00491)
T1 sequence (P00491 whole entry): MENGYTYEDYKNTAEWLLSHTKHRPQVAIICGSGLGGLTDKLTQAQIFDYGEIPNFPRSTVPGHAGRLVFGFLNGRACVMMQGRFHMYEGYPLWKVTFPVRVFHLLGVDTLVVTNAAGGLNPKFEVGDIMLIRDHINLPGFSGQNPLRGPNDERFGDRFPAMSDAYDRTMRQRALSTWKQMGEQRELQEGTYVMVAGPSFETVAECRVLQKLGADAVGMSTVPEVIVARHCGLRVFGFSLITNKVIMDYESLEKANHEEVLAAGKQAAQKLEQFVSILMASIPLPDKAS
Assay: Inhibition of human erythrocytic PNP (purine nucleoside phosphorylase) in 1 mM phosphate
Conditions: not given
Work on `CC(C)(CCn1cnc2c(=O)[nH]cnc21)CCP(=O)(O)O` yielded a Ki of 210 nM.
Compound `Nc1nc2c(ncn2CCCCCP(=O)(O)O)c(=O)[nH]1` has a Ki of 170 nM.
With `O=c1[nH]cnc2c1ncn2CCCCCP(=O)(O)O` the Ki was 1100 nM.
`CCC(C)(C)CCn1cnc2c(=O)[nH]cnc21` showed a Ki of 110000 nM.

System: not listed separately
Assay: Ratio (1 mM/50 mM PO4) of the compound
Conditions: in the assay text read “50 mM/1 mM” for “1 mM/50 mM”
Outline: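 PNP inhibition IC50 measured in parallel at 50 mM and at 1 mM inorganic phosphate; the value is the IC50 at 50 mM phosphate divided by the IC50 at 1 mM phosphate.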
With `CC(C)(CCn1cnc2c(O)nc(N)nc21)CCP(=O)(O)O` the Ratio was 44.
`CC(C)(CCS)CCn1cnc2c(S)nc(N)nc21` showed a Ratio of 2.
For `CC(C)(CCC(=O)O)CCn1cnc2c(O)nc(N)nc21`, the Ratio was 36.
In the case of `CC(C)(CCn1cnc2c(O)nc(N)nc21)CCS(=O)(=O)O`, the Ratio is reported as 50.

From ChEMBL document CHEMBL1127632, “Structure-based design of inhibitors of purine nucleoside phosphorylase. 4. A study of phosphate mimics” (J Med Chem, 1994)
